Screening data: PubChem BioAssay, several laboratories
Compounds with a hit are over-represented: about 8.4% of the library has one in this group of screens.
PostGolgi ctrl = inhibits growth of the yeast control strain; inhibition, % at 10 µM; efflux-deficient yeast background strain, growth absorbance A615, 16 h; AID 738; 5% of 98,000 active
PostGolgi yeast = growth inhibition of a yeast mutant, post-Golgi transport screen; inhibition, % at 10 µM; post-Golgi transport phenotypic cell assay; 0.9% of 98,000 active;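 further: yeast cells grown in 1536-well plates; yeast grown about 18 h at 30C before absorbance read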
E coli WT exp = blocks growth of wild type E. coli BW25113; OD600 absorbance; growth inhibition, % at 100 µM; 0.15% of 98,000 active; AID 710;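 active means growth inhibition above about 50% at one test dose, limit read from the data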;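 further: growth measured after 20 h incubation at 37 °C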
tolC growth inh = blocks growth of E. coli BW25113 tolC mutant | OD615 | growth inhibition, % at 10 µM (by protocol) | 2.2% of 65,000 active;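 active means growth inhibition at or above a cutoff equal to the mean over every tested compound plus 3 SD, cut at about 60% in these data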;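 further: growth measured after 20 h incubation at 37 °C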
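Test system: E. coli BW25113 ΔtolC::kan bacteria | Medium: Kanamycin-containing LB broth (50 µg/mL) | Dosing: One dose of 10 µM final | Times: 20 h incubation with compound, 37 °C | Detection: Optical density read at 615 nm | Read-out basis: Percent growth inhibition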
Cav32 inh = human Cav3.2 channel inhibition, primary screen; Cav3.2-expressing cells, Fluo-4 calcium fluorescence FDSS; hits give low values; 4% of 100,000 active; B-score at 10 µM; AID 449739; O95180;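 active means single-dose well whose peak fluorescence ratio is a statistical outlier from its plate by either plate-standardised score or position-corrected B-score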
Target sequence (O95180 whole entry, looked up): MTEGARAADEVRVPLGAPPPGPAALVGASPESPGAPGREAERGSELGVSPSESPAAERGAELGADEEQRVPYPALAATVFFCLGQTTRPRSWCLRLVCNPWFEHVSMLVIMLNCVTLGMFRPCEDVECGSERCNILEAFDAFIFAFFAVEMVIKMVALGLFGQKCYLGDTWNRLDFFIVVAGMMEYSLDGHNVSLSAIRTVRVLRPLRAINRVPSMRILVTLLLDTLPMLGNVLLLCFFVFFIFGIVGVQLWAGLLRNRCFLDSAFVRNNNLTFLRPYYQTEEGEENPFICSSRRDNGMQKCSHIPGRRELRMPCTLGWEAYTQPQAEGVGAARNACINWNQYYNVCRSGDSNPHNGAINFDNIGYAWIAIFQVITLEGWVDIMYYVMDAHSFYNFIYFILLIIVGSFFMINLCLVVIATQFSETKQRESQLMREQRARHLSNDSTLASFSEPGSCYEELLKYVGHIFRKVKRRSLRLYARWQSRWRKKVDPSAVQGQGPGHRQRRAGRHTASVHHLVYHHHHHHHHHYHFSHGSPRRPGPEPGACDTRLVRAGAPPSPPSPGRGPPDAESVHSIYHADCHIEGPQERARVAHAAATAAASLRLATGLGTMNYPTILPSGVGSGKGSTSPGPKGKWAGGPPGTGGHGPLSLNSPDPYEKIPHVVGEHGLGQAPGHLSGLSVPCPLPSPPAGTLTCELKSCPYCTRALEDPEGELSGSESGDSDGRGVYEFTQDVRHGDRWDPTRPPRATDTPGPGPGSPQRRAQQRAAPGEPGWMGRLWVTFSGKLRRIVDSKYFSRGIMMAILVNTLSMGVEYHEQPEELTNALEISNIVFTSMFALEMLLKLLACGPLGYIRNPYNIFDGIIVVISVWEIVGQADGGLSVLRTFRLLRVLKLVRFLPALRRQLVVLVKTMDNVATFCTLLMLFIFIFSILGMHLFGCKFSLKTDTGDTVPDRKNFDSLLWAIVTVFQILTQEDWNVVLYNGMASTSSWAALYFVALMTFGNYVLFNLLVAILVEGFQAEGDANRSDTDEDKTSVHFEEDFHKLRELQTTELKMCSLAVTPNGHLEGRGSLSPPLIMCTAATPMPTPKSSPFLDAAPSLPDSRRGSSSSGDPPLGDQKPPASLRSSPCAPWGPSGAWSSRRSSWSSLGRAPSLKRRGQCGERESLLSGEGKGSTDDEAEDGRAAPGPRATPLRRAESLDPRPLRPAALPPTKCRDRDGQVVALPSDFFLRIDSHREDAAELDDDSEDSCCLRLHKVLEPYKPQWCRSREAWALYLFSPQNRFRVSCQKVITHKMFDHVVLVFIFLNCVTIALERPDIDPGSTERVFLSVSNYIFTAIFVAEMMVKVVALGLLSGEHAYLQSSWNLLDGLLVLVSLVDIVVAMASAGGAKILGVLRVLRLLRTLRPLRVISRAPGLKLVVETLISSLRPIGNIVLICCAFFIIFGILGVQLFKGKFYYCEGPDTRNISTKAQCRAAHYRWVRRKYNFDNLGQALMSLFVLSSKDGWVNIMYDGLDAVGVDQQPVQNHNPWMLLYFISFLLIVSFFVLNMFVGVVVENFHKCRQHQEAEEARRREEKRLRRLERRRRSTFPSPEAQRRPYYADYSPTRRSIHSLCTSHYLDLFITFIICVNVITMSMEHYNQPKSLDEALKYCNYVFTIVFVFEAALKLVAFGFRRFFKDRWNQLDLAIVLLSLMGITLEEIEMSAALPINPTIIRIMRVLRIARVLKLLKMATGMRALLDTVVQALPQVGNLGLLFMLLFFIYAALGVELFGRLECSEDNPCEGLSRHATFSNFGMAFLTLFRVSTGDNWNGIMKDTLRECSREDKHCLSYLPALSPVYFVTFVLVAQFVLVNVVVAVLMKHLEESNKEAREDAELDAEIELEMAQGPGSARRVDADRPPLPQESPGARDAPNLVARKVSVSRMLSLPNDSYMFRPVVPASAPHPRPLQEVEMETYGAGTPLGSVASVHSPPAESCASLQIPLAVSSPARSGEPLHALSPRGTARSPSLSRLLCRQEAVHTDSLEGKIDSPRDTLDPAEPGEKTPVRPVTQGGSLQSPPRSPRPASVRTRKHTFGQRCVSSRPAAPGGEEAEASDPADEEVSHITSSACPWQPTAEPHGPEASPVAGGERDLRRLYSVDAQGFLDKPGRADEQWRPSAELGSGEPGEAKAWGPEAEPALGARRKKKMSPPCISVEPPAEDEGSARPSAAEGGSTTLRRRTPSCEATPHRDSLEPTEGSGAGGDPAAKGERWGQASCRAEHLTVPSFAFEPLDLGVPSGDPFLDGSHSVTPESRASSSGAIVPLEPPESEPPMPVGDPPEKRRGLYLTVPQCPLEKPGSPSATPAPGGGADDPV
Starred values were filed as active, the others as inactive; · = not tested or not shown. Unless noted, no stated cut-off is given here; in the data, active means inhibition above about 30%; inactive means the rest.

SMILES	PostGolgi ctrl	PostGolgi yeast	E coli WT exp	tolC growth inh	Cav32 inh
CC(C)NS(=O)(=O)c1ccc(Oc2ncc(C(F)(F)F)cc2Cl)cc1	13.8	3.2	3.0	·	-0.478
C=C(C(=O)O)C(CCCCCC)C(=O)O (stereo not drawn)	·	·	·	·	0.5
CCOc1ccc(NC(=O)c2ccccc2OC)cc1	-9.2	2.1	-9.0	2.6	·
O=C(Nc1ccncc1)c1ccc(F)cc1	0.5	-9.3	1.0	·	-0.00898
O=C(CN(Cc1ccccc1)S(=O)(=O)c1ccc2c(c1)OCCO2)N/N=C/c1ccc(F)cc1	22.6	-3.1	-15.0	·	·
CCOc1ccc(S(=O)(=O)N2CCN(c3ccc(C)cc3C)CC2)cc1	20.7	-12.6	-24.0	24.2	-4.68
O=C(COC(=O)c1ccc(S(=O)(=O)Nc2ccccc2)cc1)NCc1ccco1	-0.9	-3.7	3.0	·	-0.78
Cc1cc(C(=O)CN2C(=O)NC3(CCCc4ccccc43)C2=O)c(C)n1Cc1ccco1 (stereo not drawn)	7.6	5.8	-10.0	·	-0.00881
O=C(CCn1c(=S)[nH]c2cc3c(cc2c1=O)OCO3)NCCN1CCCC1	·	·	·	-11.5	·
COc1ccc(Cl)cc1NC(=O)CN(C)C1CCCCC1	12.1	19.6	6.0	·	-1.38
CCC(C)(C)n1nnnc1C(c1ccc(C)cc1)N1CCN(Cc2ccc3c(c2)OCO3)CC1 (stereo not drawn)	·	·	·	·	-4.44*
Cc1ccc(-c2nn(-c3ccccc3)cc2CN(Cc2ccccc2)C(=O)c2ccco2)o1	15.0	-1.4	-21.0	·	-3.96*
CCn1cc(C(=O)NCc2ccc3c(c2)OCO3)c(=O)c2cc(F)c(N3CCN(C)CC3)cc21	7.1	8.7	100.0*	100.0*	1.62
O=C(COc1ccc(/C=N/NS(=O)(=O)c2ccccc2)cc1)Nc1ccc(F)cc1	1.0	-1.4	1.0	·	-6.01*
Cc1ccc(NS(=O)(=O)c2cc(C(=O)N3CCc4ccccc4C3)ccc2Cl)cc1	63.8*	35.2*	-11.0	·	-3.28
COc1cccc(SCc2noc(C(=O)NCCCN3CCOCC3)c2C(=O)NCCCN2CCOCC2)c1	·	·	·	·	0.436
COC(=O)c1c(NC(=O)CSc2nnc(-c3ccco3)n2Cc2ccccc2)sc(C)c1C	8.6	-10.4	-24.0	·	-4.5*
O=C(CN1CCCC1)N/N=C/c1ccc(-c2cccc(Cl)c2)o1	9.4	2.9	13.0	·	0.36
Cc1nc2sc(C(c3ccco3)N3CCc4ccccc4C3)c(O)n2n1 (stereo not drawn)	·	·	·	-20.8	0.00773
CC(C)CC(=O)O/N=C1\C(=O)N(Cc2ccc(Cl)cc2)c2ccc([N+](=O)[O-])cc21	32.9*	8.3	11.0	·	-0.928
COc1ccccc1NC(=O)c1ccc(NC(=O)CSc2nnnn2C)cc1	2.8	2.5	-4.0	-2.9	0.742
N#Cc1ccc(C(c2nnnn2C2CCCC2)N2CCC(Cc3ccccc3)CC2)cc1 (stereo not drawn)	4.8	7.9	-5.0	·	-6.19*
CCCCn1c(=O)[nH]c(=O)c2c1nc(COC(=O)c1c(C)noc1C)n2CCC	5.6	5.7	-8.0	3.6	0.359
CCN(CC)S(=O)(=O)c1cccc(C(=O)N[C@H](C(=O)OCC(=O)Nc2ccccc2)C(C)C)c1	7.2	2.6	-16.0	·	-9.18*
O=c1[nH]c(NCCO)nc2c1C1(CCCCC1)Cc1ccccc1-2	30.6*	-1.7	5.0	18.6	-2.76
SMILES	PostGolgi ctrl	PostGolgi yeast	E coli WT exp	tolC growth inh	Cav32 inh
CCn1cnc2sc(C)c(C)c2c1=O	31.7*	11.8	-3.0	·	0.783
COc1cc(NS(=O)(=O)c2ccc(C)c(C)c2)c(OC)cc1Cl	46.9*	-6.8	-12.0	·	-6.63*
Cc1cc(C(C)(C)C)c(O)c(C(C)(C)C)c1	·	·	·	·	0.266
Cc1cc(C(=O)CN(Cc2ccc(F)cc2)S(=O)(=O)c2ccc3c(c2)OCCO3)c(C)n1C	5.2	19.8	-14.0	20.5	-2.88*
CCCCCNC(=O)c1c(N)n(/N=C/c2ccco2)c2nc3ccccc3nc12	·	·	·	2.1	·
CCOC(=O)c1oc2ccccc2c1CN1CCN(C(=O)c2ccccc2)CC1	-4.1	8.8	2.0	15.7	-0.846
CCCC(C(=O)NC1CCCC1)N(C(=O)Cn1nnc(-c2ccc(C)o2)n1)c1ccccc1OC (stereo not drawn)	8.7	-2.7	-5.0	34.5	-1.69
CC(C)CCOc1ccc(Cl)cc1CN1CCOCC1	36.5*	32.4*	6.0	6.9	·
NC(=O)SCC(=O)Nc1ccc(Cl)cc1	1.2	-0.8	0.0	-8.8	-4.01
COc1ccc(Cc2nn3c(-c4ccccc4OC)nnc3s2)cc1	23.3	9.8	1.0	24.9	-1.36
O=C1NC(c2ccccc2)C(C(=O)c2cccs2)C(O)(C(F)(F)F)N1 (stereo not drawn)	4.4	3.2	-1.0	-9.2	-0.92
COc1ccc(NS(=O)(=O)c2ccc(OC)c(OC)c2)cc1OC	7.3	2.2	-5.0	-9.3	0.204
CCc1ccc(C(=O)/C=C/c2ccc([N+](=O)[O-])o2)cc1	10.0	62.8*	11.0	·	-1.26
CC1CCN(C(=O)Nc2cccc(NC(=O)N3CCC(C)CC3)c2)CC1	30.5*	-1.5	-4.0	9.7	0.152
Nc1nnc(SCC(=O)NCCOc2ccccc2)s1	·	·	·	·	-0.609
CC1CCc2cccc3c2N1c1cc(C#N)c(C#N)cc1O3 (stereo not drawn)	8.7	3.4	-7.0	23.0	-3.62*
Cc1ccccc1-c1nc(S(=O)(=O)c2ccc(Br)cc2)c(NCc2cccnc2)o1	31.3*	0.3	-11.0	·	-2.54*
Oc1ccc(C(=S)N2CCCCCC2)cc1	30.2*	-20.0	7.0	·	2.81
OCCN1CCN(c2nc(-c3ccccc3)c3cc(Cl)ccc3n2)CC1	9.4	10.7	17.0	100.0*	·
O=S(=O)(Nc1ccc(O)c(Sc2nc3ccccc3s2)c1)c1ccc(Cl)cc1	28.0	36.6*	-15.0	·	·
Cc1cc(C)n2c(Nc3ccc4c(c3)OCCO4)c(-c3ccccc3)nc2n1	44.1*	9.6	-5.0	·	-0.517
CCCc1cc2c(=O)c(-c3ccc4c(c3)OCCO4)c(C)oc2cc1OS(C)(=O)=O	6.3	0.8	-2.0	·	0.223
COc1cccc(CNn2c(-c3cccc(C)c3)nc3ccccc3c2=O)c1	35.6*	3.7	-23.0	·	-2.45
COCCOC(=O)C1=C(C)N=C2SCCC(=O)N2C1/C=C/c1ccccc1 (stereo not drawn)	2.4	2.3	10.0	-3.5	-0.139
COc1ccc(-c2oc(NC(=O)c3ccc(C)cc3)c(C#N)c2-c2ccc(OC)cc2)cc1	6.6	-5.6	-16.0	·	-3.58*
Cc1oc(C(C)(C)C)cc1C(=O)Nc1ccc2c(c1)OCCO2	14.8	1.4	1.0	80.4*	·
CCC1=C(OC(=O)N(CC)CC)N2C(=O)OC(=NCCc3c[nH]c4ccccc34)[C@]2(Cc2ccccc2)[C@H]2C1=CC[C@H]1C(=O)N(CC)C(=O)[C@H]12	·	·	·	·	-0.614
CCOC(=O)N1CCN(C(=O)c2cccc(OC)c2OC)CC1	22.8	0.5	-3.0	-15.3	0.0421
CCSc1nc2c(sc3nc(C)cc(C)c32)c(=O)[nH]1	42.0*	-6.8	3.0	·	·
Cc1ccc(-n2nnnc2-c2cnc3cc4c(cc3c2C)OCO4)cc1	20.0	-4.5	-5.0	·	-0.613
